Activity calls are given as the source filed them. The calls are words filed in the database; no cut-off is given here.
Assays:
[1] = organism: Mus musculus; experiment: Toxicity in mouse assessed as scratching at injection site at 1 mg/ml; type: organism-based; conditions: in vivo
[2] = test system: Mus musculus; experiment: Analgesic activity in sc dosed mouse assessed as peak inhibition of acetic acid-induced writhing measured at 5 to 15 mins; type: functional, organism-based
[3] = test system: Mus musculus; experiment: Analgesic activity in sc dosed mouse assessed as inhibition of acetic acid-induced writhing in presence of 10 mg/kg naloxone; type: functional, organism-based; design: dose 10 mg/kg; conditions: at 10 mg/kg
[4] = test system: Mus musculus; experiment: Analgesic activity in sc dosed mouse assessed as inhibition of acetic acid-induced writhing measured at 30 to 60 mins; type: functional, organism-based
[5] = test system: Mus musculus; experiment: Analgesic activity in sc dosed mouse assessed as inhibition of acetic acid-induced writhing; type: functional
In short: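 Test agents were given to mice by subcutaneous injection, and doses were expressed in mg/kg. The ED50 was derived from the dose-response data and reported with 95% confidence limits.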

[6] = test system: Mus musculus; experiment: Analgesic activity in mouse assessed as inhibition of acetic acid-induced writhing at 100 mg/kg, sc; type: functional, organism-based; design: dose 100 mg/kg

| Compound | Activity [1] | inhibition [2] | inhibition [3] | inhibition [4] | ED50 [5] [mg/kg] | inhibition [6] |
| --- | --- | --- | --- | --- | --- | --- |
| CCC(=O)OC(Cc1ccccc1)(c1ccccc1)C(C)CN.Cl (racemic) | Toxic | Active | inactive | Active | 51 | – |
| CCC(=O)O[C@](Cc1ccccc1)(c1ccccc1)[C@H](C)CN(C)C [PROPOXYPHENE] | – | – | – | – | 6.9 | – |
| CCC1=NCC(C)C(Cc2ccccc2)(c2ccccc2)O1 (racemic) | – | – | – | – | – | inactive |
| CCC(=O)O[C@](Cc1ccccc1)(c1ccccc1)[C@H](C)CN | Toxic | Active | inactive | Active | 25 | – |
